Laboratory results as given in ChEMBL document CHEMBL4014314, “Rational Design of Bisubstrate-Type Analogues as Inhibitors of DNA Methyltransferases in Cancer Cells” (J Med Chem, 2017).
Calls of active or inactive are those of the source. The rule behind the calls is not given here.

Experiments:
[1] = biological target: T1, DNA (cytosine-5)-methyltransferase 1 (Homo sapiens, UniProt P26358); experiment: Inhibition of full length His-tagged human DNMT1 using SAM/[methyl-3H]SAM assessed as reduction of methylation in biotinylated hemimethylated DNA duplex at 32 uM after 1 hr by scintillation counting method relative to control
Homo sapiens [2] = species on record: Homo sapiens; experiment: Inhibition of DNMT in human HCT116 cells assessed as induction of CDKN2A mRNA expression at 100 nM after 7 days by RT qPCR method relative to control; type: cell-based
Summary of the method: (§1)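 HCT116 cells seeded 1 × 10^5/mL and exposed to 100 nM for 3 or 7 days. CDKN2A mRNA quantified by RT-qPCR with SYBR chemistry: 95 °C 30 s, then 40 cycles of 95 °C 5 s and 60 °C 30 s, followed by a melt curve. Expressed as fold change relative to untreated cells; at least two independent experiments, standard errors.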

Homo sapiens [3] = species on record: Homo sapiens; experiment: Inhibition of DNMT in human KG1 cells assessed as luciferase gene driven CMV promoter demethylation by measuring fold increase in luciferase reactivation at 5 uM after 24 hrs by luciferase reporter gene assay relative to control; type: cell-based
Summary of the method: (§2)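 Leukemia KG-1 cells carrying a stable luciferase gene under a partially methylated CMV promoter, treated in 96-well plates for 24 h. Luciferase signal read by luminescence (Britelite); reactivation fold expressed as ratio to non-treated cells. Mean of three experiments with standard error.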

KG-1 = experiment: Toxicity in human KG1 cells assessed as effect on cell viability at 5 uM after 24 hrs by ATPLite assay; type: cell-based; details: kg-1, 24 h
Homo sapiens [4] = species on record: Homo sapiens; experiment: Inhibition of DNMT in human KG1 cells assessed as CpG site demethylation at CMV promoter at 5 uM after 24 hrs by NOMe-Seq method relative to control; type: cell-based
Summary of the method: (§3)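 CMV-luc KG-1 acute myeloid leukemia cells in RPMI-1640 with 10% FCS, seeded 2 × 10^5/mL and treated for 24 h at 1 or 5 μM. NOMe-Seq: bisulfite conversion, CMV promoter PCR (40 cycles), cloning and sequencing. CpG methylation and GpC accessibility expressed as ratio of percentage methylated cytosines in treated versus untreated sample.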

Homo sapiens [5] = species on record: Homo sapiens; experiment: Inhibition of DNMT in human KG1 cells assessed as luciferase gene driven CMV promoter demethylation by measuring luciferase reactivation at 0.1 uM after 24 hrs by luciferase reporter gene assay; type: cell-based; summary of the method: as §2
Homo sapiens [6] = species on record: Homo sapiens; experiment: Inhibition of DNMT in human HCT116 cells assessed as induction of CDKN2A mRNA expression at 100 nM after 3 days by RT qPCR method; type: cell-based; summary of the method: as §1
[7] = biological target: T2, DNA (cytosine-5)-methyltransferase 3A (Homo sapiens, UniProt Q9Y6K1); experiment: Inhibition of human DNMT3A catalytic domain using AdoMet assessed as reduction of methylation in 5'-biotin/3' 6-carboxyfluorescein labeled DNA duplex at CpG site at 32 uM after 1 hr by fluorescence assay relative to control
Homo sapiens [8] = species on record: Homo sapiens; experiment: Inhibition of DNMT in human KG1 cells assessed as nucleosome occupancy at CMV promoter by measuring increase in luciferase signal at 5 uM after 24 hrs by NOMe-Seq method relative to control; type: cell-based
[9] = biological target: T2, DNA (cytosine-5)-methyltransferase 3A; experiment: Inhibition of human DNMT3A catalytic domain using AdoMet assessed as reduction of methylation in 5'-biotin/3' 6-carboxyfluorescein labeled DNA duplex at CpG site after 1 hr by fluorescence assay
Summary of the method: (§4)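 Human full-length DNMT1 and catalytic DNMT3A tested for methylation of a DNA duplex; the paper gives assay details elsewhere. EC50 from a sigmoid dose-response fit with variable Hill slope; reported as median with SE from at least two independent experiments for DNMT1 and three for DNMT3A; DNMT3A curves run in technical duplicates.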

Homo sapiens [10] = species on record: Homo sapiens; experiment: Inhibition of DNMT in human HCT116 cells assessed as demethylation of CDKN2A promoter at 100 nM after 3 days by COBRA analysis relative to control; type: cell-based
Summary of the method: (§5)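 HCT116 colon cancer cells in MEM with HEPES, L-glutamine and 10% FCS, 37 °C, 5% CO2; seeded 1 × 10^5/mL, treated for 3 or 7 days at 100 nM. Bisulfite-converted DNA amplified at the CDKN2A promoter, then digested with BsiEI at 60 °C for 90 min (COBRA); bands quantified on 2% agarose gel. Methylation given as ratio to untreated cells; at least two independent experiments, standard errors.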

[11] = biological target: T1, DNA (cytosine-5)-methyltransferase 1; experiment: Inhibition of full length His-tagged human DNMT1 using SAM/[methyl-3H]SAM assessed as reduction of methylation in biotinylated hemimethylated DNA duplex at 100 uM after 1 hr by scintillation counting method relative to control
Homo sapiens [12] = species on record: Homo sapiens; experiment: Inhibition of DNMT in human KG1 cells assessed as increase in DNA accessibility by opening the chromatin at 5 uM after 24 hrs by NOMe-Seq method relative to control; type: cell-based; design: scale not given: the % may be the effect or the level left; summary of the method: as §3
Homo sapiens [13] = species on record: Homo sapiens; experiment: Inhibition of DNMT in human HCT116 cells assessed as demethylation of CDKN2A promoter at 100 nM after 7 days by COBRA analysis relative to control; type: cell-based; summary of the method: as §5
[14] = biological target: T2, DNA (cytosine-5)-methyltransferase 3A; experiment: Inhibition of human DNMT3A catalytic domain using AdoMet assessed as reduction of methylation in 5'-biotin/3' 6-carboxyfluorescein labeled DNA duplex at CpG site at 10 uM after 1 hr by fluorescence assay relative to control
Homo sapiens [15] = species on record: Homo sapiens; experiment: Inhibition of DNMT in human KG1 cells assessed as luciferase gene driven CMV promoter demethylation by measuring fold increase in luciferase reactivation at 1 uM after 24 hrs by luciferase reporter gene assay relative to control; type: cell-based; summary of the method: as §2
[16] = biological target: T1, DNA (cytosine-5)-methyltransferase 1; experiment: Inhibition of full length His-tagged human DNMT1 using SAM/[methyl-3H]SAM assessed as reduction of methylation in biotinylated hemimethylated DNA duplex after 1 hr by scintillation counting method; summary of the method: as §4
[17] = Solubility of the compound in RPMI-1640 medium; type: physicochemical
[18] = Binding affinity to 265 bp pBS DNA at 0.01 to 10 uM after 15 mins using 3'-end labeled using alpha-[32P]-dATP by DNase I footprinting assay
[19] = Binding affinity to 5'-TATATACGTACTGTGTTTTCACAGTACGTATATA-3' CpG site hairpin duplex DNA (unknown origin) assessed as change in melting temperature at 10 uM
[20] = Binding affinity to 5'-TATATACGTACGGTGTTTTCACCGTACGTATATA-3' CpG site hairpin duplex DNA (unknown origin) assessed as change in melting temperature at 10 uM
[21] = Binding affinity to 117 bp pBS DNA at 0.01 to 10 uM after 15 mins using 3'-end labeled using alpha-[32P]-dATP by DNase I footprinting assay
Homo sapiens [22] = species on record: Homo sapiens; experiment: Inhibition of DNMT in human KG1 cells assessed as CpG site demethylation at CMV promoter at 1 uM after 24 hrs by NOMe-Seq method relative to control; type: cell-based; summary of the method: as §3
Homo sapiens [23] = species on record: Homo sapiens; experiment: Inhibition of DNMT in human KG1 cells assessed as increase in DNA accessibility by opening the chromatin at 1 uM after 24 hrs by NOMe-Seq method relative to control; type: cell-based; design: scale not given: the % may be the effect or the level left; summary of the method: as §3

T1 sequence (P26358 whole entry): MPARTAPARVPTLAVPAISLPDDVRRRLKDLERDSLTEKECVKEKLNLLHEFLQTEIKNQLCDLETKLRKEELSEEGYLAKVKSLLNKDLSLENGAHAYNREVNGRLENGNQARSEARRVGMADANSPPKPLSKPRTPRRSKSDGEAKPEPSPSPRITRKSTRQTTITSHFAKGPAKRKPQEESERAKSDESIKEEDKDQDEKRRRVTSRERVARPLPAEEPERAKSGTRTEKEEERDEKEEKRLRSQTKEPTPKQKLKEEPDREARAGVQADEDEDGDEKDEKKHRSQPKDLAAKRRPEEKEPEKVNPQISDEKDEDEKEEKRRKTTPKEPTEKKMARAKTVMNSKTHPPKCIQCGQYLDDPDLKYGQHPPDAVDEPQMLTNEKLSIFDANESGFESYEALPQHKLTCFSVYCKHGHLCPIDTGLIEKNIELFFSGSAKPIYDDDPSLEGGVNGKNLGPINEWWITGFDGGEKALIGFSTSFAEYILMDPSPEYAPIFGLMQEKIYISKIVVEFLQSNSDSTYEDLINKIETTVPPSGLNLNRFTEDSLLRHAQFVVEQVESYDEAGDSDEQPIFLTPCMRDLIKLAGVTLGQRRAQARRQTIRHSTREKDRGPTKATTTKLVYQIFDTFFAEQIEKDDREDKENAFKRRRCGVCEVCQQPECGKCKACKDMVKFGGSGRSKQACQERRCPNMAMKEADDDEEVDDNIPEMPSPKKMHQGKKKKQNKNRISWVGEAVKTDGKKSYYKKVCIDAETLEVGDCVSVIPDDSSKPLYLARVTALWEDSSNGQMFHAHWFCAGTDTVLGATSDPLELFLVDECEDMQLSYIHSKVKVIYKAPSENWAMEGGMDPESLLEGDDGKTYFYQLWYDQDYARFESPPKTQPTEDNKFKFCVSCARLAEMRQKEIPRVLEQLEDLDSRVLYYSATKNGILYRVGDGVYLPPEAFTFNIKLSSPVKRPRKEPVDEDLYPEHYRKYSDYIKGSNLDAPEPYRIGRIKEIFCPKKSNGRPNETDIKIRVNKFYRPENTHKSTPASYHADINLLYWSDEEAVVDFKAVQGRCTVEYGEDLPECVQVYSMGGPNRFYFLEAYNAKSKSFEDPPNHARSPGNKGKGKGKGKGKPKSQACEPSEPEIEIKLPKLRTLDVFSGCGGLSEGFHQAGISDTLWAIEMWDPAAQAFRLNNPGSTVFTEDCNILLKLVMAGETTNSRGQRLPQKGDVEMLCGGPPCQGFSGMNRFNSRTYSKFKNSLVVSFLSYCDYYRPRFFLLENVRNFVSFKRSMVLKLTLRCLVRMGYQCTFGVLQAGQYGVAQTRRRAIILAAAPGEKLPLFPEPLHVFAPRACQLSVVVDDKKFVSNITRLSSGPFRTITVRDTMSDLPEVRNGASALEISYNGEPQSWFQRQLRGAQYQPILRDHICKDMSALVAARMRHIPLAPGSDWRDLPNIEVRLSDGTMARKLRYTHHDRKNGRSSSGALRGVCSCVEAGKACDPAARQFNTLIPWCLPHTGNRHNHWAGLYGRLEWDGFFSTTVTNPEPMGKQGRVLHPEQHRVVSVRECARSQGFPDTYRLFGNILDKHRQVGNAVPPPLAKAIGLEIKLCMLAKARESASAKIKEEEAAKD
T2 sequence (Q9Y6K1 whole entry, looked up, the tested form may be a part): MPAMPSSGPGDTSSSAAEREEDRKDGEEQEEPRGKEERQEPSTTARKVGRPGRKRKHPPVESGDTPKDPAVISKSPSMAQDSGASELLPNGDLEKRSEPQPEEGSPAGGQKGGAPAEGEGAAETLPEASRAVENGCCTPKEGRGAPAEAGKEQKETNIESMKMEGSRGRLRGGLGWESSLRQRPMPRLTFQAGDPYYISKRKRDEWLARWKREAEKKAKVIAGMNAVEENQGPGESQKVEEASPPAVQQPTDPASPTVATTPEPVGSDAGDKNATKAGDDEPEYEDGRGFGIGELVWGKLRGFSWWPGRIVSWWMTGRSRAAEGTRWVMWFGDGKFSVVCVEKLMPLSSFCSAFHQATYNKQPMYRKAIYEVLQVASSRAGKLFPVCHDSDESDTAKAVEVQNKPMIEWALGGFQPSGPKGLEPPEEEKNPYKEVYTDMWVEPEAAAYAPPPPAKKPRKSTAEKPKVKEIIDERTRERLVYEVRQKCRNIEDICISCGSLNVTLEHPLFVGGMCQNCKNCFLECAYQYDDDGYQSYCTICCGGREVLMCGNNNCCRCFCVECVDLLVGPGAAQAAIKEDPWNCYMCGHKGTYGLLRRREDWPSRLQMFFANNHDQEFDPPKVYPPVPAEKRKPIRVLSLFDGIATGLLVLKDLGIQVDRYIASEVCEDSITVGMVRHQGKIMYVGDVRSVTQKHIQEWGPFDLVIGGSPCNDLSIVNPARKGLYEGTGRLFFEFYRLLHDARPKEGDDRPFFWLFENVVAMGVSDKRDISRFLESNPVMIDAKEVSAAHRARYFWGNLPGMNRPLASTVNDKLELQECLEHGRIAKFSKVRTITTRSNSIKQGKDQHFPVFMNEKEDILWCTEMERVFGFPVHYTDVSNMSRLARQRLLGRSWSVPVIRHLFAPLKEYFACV

inhibition [1]	inhibition [7]	EC50 [9]	inhibition [11]	inhibition [14]	EC50 [16]	SMILES	fold change (FC) (Homo sapiens [3])	Activity (KG-1)	inhibition (Homo sapiens [4])	fold change (FC) (Homo sapiens [8])	inhibition (Homo sapiens [10])	Activity (Homo sapiens [12])	inhibition (Homo sapiens [13])	fold change (FC) (Homo sapiens [15])	also measured
24%	83%	1.1 µM	69%	86%	100 µM	c1ccc(-c2ccc(CNc3ncnc4cc(OCC5CCN(CCNc6ccnc7ccccc67)CC5)ccc34)cc2)cc1	4	Non-Toxic	52%	4.2	20%	87%	71%	4	fold change (FC) (Homo sapiens [2]): 13; inhibition (Homo sapiens [5]): Active; Activity (Homo sapiens [6]): inactive
86%	90%	0.3 µM	94%	91%	20 µM	c1ccc2c(NCCNc3ncnc4cc(OCC5CCN(CCNc6ccnc7ccccc67)CC5)ccc34)cccc2c1	4	–	–	–	–	–	–	4	solubility [17]: Soluble
25%	98%	4.4 µM	91%	81%	46 µM	c1ccc(CCCNc2ncnc3cc(OCC4CCN(CCNc5ccnc6ccccc56)CC4)ccc23)cc1	4	Non-Toxic	33%	4.7	32%	77%	42%	4	Activity [18]: inactive; Activity [19]: inactive; Activity [20]: inactive; Activity [21]: inactive
–	–	–	–	–	–	Nc1ncn([C@H]2C[C@H](O)[C@@H](CO)O2)c(=O)n1	–	–	–	–	60%	–	80%	–	inhibition (Homo sapiens [22]): 50%; Activity (Homo sapiens [23]): 120%
